Data on two compounds can be found in ChEMBL document CHEMBL1649151, “Urinary bactericidal activity of Doripenem versus that of levofloxacin in patients with complicated urinary tract infections or pyelonephritis” (Antimicrob Agents Chemother, 2009).

In brackets after ≈: the same amount, converted by molar mass. Bounds are passed on as bounds.

The subject of assay [1] is Enterococcus faecalis. Briefly: Antimicrobial activity against Enterococcus faecalis 2215770 B-T isolated from patient with pyelonephritis by Etest. In kind it is functional.
Assay [2] relates to Enterococcus faecalis. Briefly: Antimicrobial activity against Enterococcus faecalis 2215770 B-T isolated from patient with pyelonephritis assessed as >3-log reduction in urinary bacterial titer after 8 hrs. In kind it is functional, Urine. Put shortly: (§1)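 Urine was collected before dosing and on day 3 of i.v. therapy (steady state), in 4-h intervals from infusion start (0–4 to 20–24 h), stored at −80°C and sterile filtered. It was serially diluted twofold (1:0 to 1:131,072) in the patient's drug-free pre-dose urine. Microdilution used an inoculum of 1.0 x 10^6–9.5 x 10^6 CFU/ml, incubated 18 h at 37°C, then subcultured 24 h on blood agar. The endpoint was >99.9% kill, reported as reciprocal titer.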

Assay [3] has as its system Staphylococcus haemolyticus. Briefly: Antimicrobial activity against Staphylococcus haemolyticus 1949819 B-M isolated from patient with pyelonephritis assessed as >3-log reduction in urinary bacterial titer after 12 hrs. It is filed as functional, Urine.
Assay [4] has as its system Escherichia coli. Briefly: Antimicrobial activity against Escherichia coli 2062717 B-P isolated from patient with pyelonephritis assessed as >3-log reduction in urinary bacterial titer after 12 hrs. In kind it is functional, Urine. Put shortly:
(§2)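 Patient urine was collected on day 3 of i.v. therapy (steady state) over 4-h intervals after infusion start, stored at –80°C, and sterile filtered. It was twofold serially diluted (1:0 to 1:131,072) in the patient's own pre-dose drug-free urine, inoculated to 1.0 x 10^6–9.5 x 10^6 CFU/ml, and incubated for 18 h at 37°C. Subcultures were grown on blood agar for 24 h. The UBT is the reciprocal of the highest dilution giving >99.9% kill.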

Assay [5] concerns Escherichia coli. Briefly: Antimicrobial activity against Escherichia coli 2062717 B-P isolated from patient with pyelonephritis assessed as >3-log reduction in urinary bacterial titer after 16 hrs. It is filed as functional, Urine. In short, it runs like this:
as §2

The test system of assay [6] is Escherichia coli. Briefly: Antimicrobial activity against Escherichia coli 1949826 B-L isolated from patient with pyelonephritis assessed as >3-log reduction in urinary bacterial titer after 4 hrs. It is filed as functional, Urine. In short, it runs like this:
as §2

Assay [7] concerns Escherichia coli. Briefly: Antimicrobial activity against Escherichia coli 1889645 B-I isolated from patient with pyelonephritis assessed as >3-log reduction in urinary bacterial titer after 12 hrs. In kind it is functional, Urine. In short, it runs like this:
(§3)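 Urine was collected on day 3 of i.v. therapy (steady state) over 4-h intervals from infusion start (0–4 to 20–24 h), stored at –80°C and sterile filtered. It was serially diluted twofold (1:0 up to 1:131,072) in the patient's own pre-dose drug-free urine. Microdilution used a final inoculum of 1.0 x 10^6 to 9.5 x 10^6 CFU/ml, incubated 18 h at 37°C in air. 10 µl was subcultured onto 5% blood Columbia agar for 24 h at 37°C. The bactericidal endpoint was >99.9% (>3-log) kill, reported as a reciprocal titer.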

Assay [8] is described as follows: T>MIC in Prevotella spp.-infected patient at 250 to 1000 mg/kg administered every 8 hrs. It is filed as functional. Conditions: dose mg/kg 250-1000; pooled result: one value given for 10 cell lines, strains, targets or settings.
For assay [9], the system named is Escherichia coli. Briefly: Antimicrobial activity against Escherichia coli 1949825 B-K isolated from patient with pyelonephritis assessed as >3-log reduction in urinary bacterial titer after 12 hrs. It is filed as functional, Urine. Put shortly:
as §2

The subject of assay [10] is Escherichia coli. Briefly: Antimicrobial activity against Escherichia coli 2297257 B-W isolated from patient with pyelonephritis assessed as >3-log reduction in urinary bacterial titer after 16 hrs. In kind it is functional, Urine.
The test system of assay [11] is Escherichia coli. Briefly: Antimicrobial activity against Escherichia coli 1889647 B-H isolated from patient with pyelonephritis assessed as >3-log reduction in urinary bacterial titer after 8 hrs. It is filed as functional, Urine. Put shortly:
as §3

The subject of assay [12] is Staphylococcus aureus. Briefly: Antimicrobial activity against Staphylococcus aureus 2215767-9 B-S isolated from patient with pyelonephritis assessed as >3-log reduction in urinary bacterial titer after 16 hrs. It is filed as functional, Urine.
The subject of assay [13] is Staphylococcus epidermidis. Briefly: Antimicrobial activity against Staphylococcus epidermidis 2297262-9 B-V isolated from patient with pyelonephritis assessed as >3-log reduction in urinary bacterial titer after 16 hrs. In kind it is functional, Urine.
Assay [14] relates to Escherichia coli. Briefly: Antimicrobial activity against Escherichia coli 1889647 B-H isolated from patient with pyelonephritis assessed as >3-log reduction in urinary bacterial titer after 4 hrs. In kind it is functional, Urine. In short, it runs like this: as §3
In the next assay the test system is Serratia marcescens. Briefly: Antimicrobial activity against Serratia marcescens 2297260 B-U isolated from patient with pyelonephritis assessed as >3-log reduction in urinary bacterial titer after 20 hrs. It is filed as functional, Urine.
The subject of assay [15] is Escherichia coli. Briefly: Antimicrobial activity against Escherichia coli 2062716 B-R isolated from patient with pyelonephritis assessed as >3-log reduction in urinary bacterial titer after 8 hrs. It is filed as functional, Urine. Put shortly:
as §2

The subject of assay [16] is Pseudomonas aeruginosa. Briefly: Antimicrobial activity against Pseudomonas aeruginosa 1821383 B-E isolated from patient with pyelonephritis assessed as >3-log reduction in urinary bacterial titer after 20 hrs. It is filed as functional, Urine.
The subject of assay [17] is Enterococcus faecalis. Briefly: Antimicrobial activity against Enterococcus faecalis 2215767-10 B-S isolated from patient with pyelonephritis assessed as >3-log reduction in urinary bacterial titer after 20 hrs. In kind it is functional, Urine. In short, it runs like this:
as §1

The test system of assay [18] is Staphylococcus epidermidis. Briefly: Antimicrobial activity against Staphylococcus epidermidis 2297262-9 B-V isolated from patient with pyelonephritis by Etest. In kind it is functional.
The test system of assay [19] is Enterococcus faecalis. Briefly: Antimicrobial activity against Enterococcus faecalis 2297262-10 B-V isolated from patient with pyelonephritis assessed as >3-log reduction in urinary bacterial titer after 4 hrs. In kind it is functional, Urine. In short, it runs like this:
as §1

For assay [20], the system named is Escherichia coli. Briefly: Antimicrobial activity against Escherichia coli 1780064 A-X isolated from patient with pyelonephritis assessed as >3-log reduction in urinary bacterial titer after 16 hrs. It is filed as functional, Urine. In short, it runs like this: as §1
Assay [21] relates to Escherichia coli. Briefly: Antimicrobial activity against Escherichia coli 1780064 A-X isolated from patient with pyelonephritis assessed as >3-log reduction in urinary bacterial titer after 8 hrs. It is filed as functional, Urine. In short, it runs like this:
as §3

Assay [22] deals with Pseudomonas aeruginosa. Briefly: Antimicrobial activity against Pseudomonas aeruginosa 2062713 B-Q isolated from patient with pyelonephritis assessed as >3-log reduction in urinary bacterial titer after 20 hrs. In kind it is functional, Urine.
Assay [23] concerns Staphylococcus epidermidis. Briefly: Antimicrobial activity against Staphylococcus epidermidis 1949822 B-J isolated from patient with pyelonephritis assessed as >3-log reduction in urinary bacterial titer after 12 hrs. It is filed as functional, Urine.
The subject of assay [24] is Escherichia coli. Briefly: Antimicrobial activity against Escherichia coli 1655646 A-Y isolated from patient with pyelonephritis assessed as >3-log reduction in urinary bacterial titer after 12 hrs. In kind it is functional, Urine. Put shortly: as §1
Assay [25] has as its system Escherichia coli. Briefly: Antimicrobial activity against Escherichia coli 1889647 B-H isolated from patient with pyelonephritis assessed as >3-log reduction in urinary bacterial titer after 20 hrs. In kind it is functional, Urine. Put shortly: as §3
The test system of assay [26] is Staphylococcus epidermidis. Briefly: Antimicrobial activity against Staphylococcus epidermidis 2297262-9 B-V isolated from patient with pyelonephritis assessed as >3-log reduction in urinary bacterial titer after 24 hrs. In kind it is functional, Urine.
Assay [27] relates to Escherichia coli. Briefly: Antimicrobial activity against Escherichia coli 1780064 A-X isolated from patient with pyelonephritis assessed as >3-log reduction in urinary bacterial titer after 20 hrs. In kind it is functional, Urine. In short, it runs like this: as §3
The subject of assay [28] is Escherichia coli. Briefly: Antimicrobial activity against Escherichia coli 1821386 B-D isolated from patient with pyelonephritis assessed as >3-log reduction in urinary bacterial titer after 24 hrs. In kind it is functional, Urine. Put shortly:
as §3

For assay [29], the system named is Pseudomonas aeruginosa. Briefly: Antimicrobial activity against Pseudomonas aeruginosa 1821383 B-E isolated from patient with pyelonephritis by Etest. In kind it is functional.
The subject of assay [30] is Pseudomonas aeruginosa. Briefly: Antimicrobial activity against Pseudomonas aeruginosa 2062713 B-Q isolated from patient with pyelonephritis assessed as >3-log reduction in urinary bacterial titer after 4 hrs. It is filed as functional, Urine.
The test system of assay [31] is Staphylococcus aureus. Briefly: Antimicrobial activity against Staphylococcus aureus 1889640 A-Z isolated from patient with pyelonephritis assessed as >3-log reduction in urinary bacterial titer after 8 hrs. In kind it is functional, Urine.
For assay [32], the system named is Escherichia coli. Briefly: Antimicrobial activity against Escherichia coli 1821386 B-D isolated from patient with pyelonephritis assessed as >3-log reduction in urinary bacterial titer after 8 hrs. It is filed as functional, Urine. Put shortly: as §3

By MIC is commonly meant the lowest concentration found to suppress growth. Read a high MIC as weaker potency.

For `C[C@@H](O)[C@H]1C(=O)N2C(C(=O)O)=C(S[C@@H]3CN[C@H](CNS(N)(=O)=O)C3)[C@H](C)[C@H]12` [DORIPENEM], the MIC in the assay with Enterococcus faecalis [1] was 0.25 µg/mL (≈ 0.595 µM). Further, the urinary bactericidal titer is 512 reciprocal titer in the assay on Enterococcus faecalis [2]; 1024 reciprocal titer in assay [3]; 1024 reciprocal titer in the assay on Escherichia coli [4]; 512 reciprocal titer with Escherichia coli [5]; 128 reciprocal titer in the assay on Escherichia coli [6]; 131000 reciprocal titer in the assay with Escherichia coli [7]. The figures for the urinary bactericidal titer in the assay on Escherichia coli [9] and with Escherichia coli [10] were 8192 reciprocal titer and 4096 reciprocal titer, respectively. Also, the “fT>MIC” value in [8] is reported as 35%.
As for `C[C@H]1COc2c(N3CCN(C)CC3)c(F)cc3c(=O)c(C(=O)O)cn1c23.C[C@H]1COc2c(N3CCN(C)CC3)c(F)cc3c(=O)c(C(=O)O)cn1c23.O` [LEVOFLOXACIN], the urinary bactericidal titer in the assay on Escherichia coli [11] is 2048 reciprocal titer; in the assay with Staphylococcus aureus [12], 0 reciprocal titer; in [13], 2 reciprocal titer; with Escherichia coli [14], 2048 reciprocal titer; in the assay with Serratia marcescens, 32 reciprocal titer; in the assay with Escherichia coli [15], 512 reciprocal titer. Also, the urinary bactericidal titer in the assay with Pseudomonas aeruginosa [16] worked out at 128 reciprocal titer; in the assay on Escherichia coli [20], 128 reciprocal titer; in the assay with Escherichia coli [21] it was 512 reciprocal titer; with Pseudomonas aeruginosa [22] it was 4 reciprocal titer; in assay [23] it was 2 reciprocal titer; in the assay with Escherichia coli [24], 2048 reciprocal titer. The urinary bactericidal titer in the assay with Escherichia coli [25] is 512 reciprocal titer; in [26] it was 2 reciprocal titer; in the assay with Escherichia coli [27], 256 reciprocal titer; in the assay with Escherichia coli [28] it was 2048 reciprocal titer; in the assay with Pseudomonas aeruginosa [30], 8 reciprocal titer; in the assay on Staphylococcus aureus [31] it was 128 reciprocal titer. Also, the urinary bactericidal titer with Escherichia coli [32] amounted to 8192 reciprocal titer. Besides, the Time in the assay with Enterococcus faecalis [17] and with Enterococcus faecalis [19] was 0 h in each case. The results for the MIC (in assay [18]; in the assay on Pseudomonas aeruginosa [29]) were more than 32 µg/mL and 0.25 µg/mL, respectively.
